Test results reported in the EternaBench riboswitch data.

Tested on: MS2 coat protein
Test: apparent Kd, MS2 coat protein; higher = weaker binding; RNA-MaP array; FMN 200 µM where present
In short: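 Stalled E. coli RNA polymerase produced the designs on Illumina sequencing-chip clusters. SNAP-549-labelled MS2 coat protein was added from 0.7 or 1.5 nM, doubling to 3 µM, without and then with constant ligand, in 100 mM Tris-HCl pH 7.5, 80 mM KCl, 4 mM MgCl2, BSA, DTT, yeast tRNA and Tween-20. The apparent Kd is the median of filtered per-cluster fits of green signal normalised to red-channel RNA signal and control-cluster median Fmax.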

[1] = designed as: ON switch for flavin mononucleotide, no ligand
[2] = ligand present: flavin mononucleotide, designed as: ON switch for flavin mononucleotide
[3] = designed as: OFF switch for flavin mononucleotide, no ligand
[4] = ligand present: flavin mononucleotide, designed as: OFF switch for flavin mononucleotide

Sequence	apparent Kd [1] [µM]	apparent Kd [2] [µM]	apparent Kd [3] [µM]	apparent Kd [4] [µM]
AUUAAACAUGAGGAUCACCCAUGUCAACAAAGUCGAGGAUAUGGGCAAAUAAAAUAAGUACCAGAAGGCGAAUAAU	0.113	0.0242	–	–
UCUACAUAAAUUCAUCAAUACAGUAAGGAUAUGAGAUACAUGAGGAUCACCCAUGUGCAUGUGAAUUAGAAGGUACAAUUAACU	–	–	0.0144	0.012
UUUGUUUUGCAAGGAUAUGUUUAAUUUUAGUUUCCUUACACAUGAGGAUCACCCAUGUUAUACUUACAGAAGGUGCGUAAUUUU	–	–	0.126	0.094
CAUAACUUUUCUCAUGUAAACAUGAGGAUCACCCAUGUAAUGAGAAGGAGGAGGAAGAGAGAAUCCUAGGAUAUCAGAAUUGUU	–	–	0.00641	0.00684
GGAUGAUUAACAGGAUAUCAUUUGUAAAUUGGUUGAGAAGGGUUAAUGAUUUAAACGACCUGUUACAUGAGGAUCACCCAUGUU	0.0643	0.0382	–	–
UAAUAAUUAUGAGGAUAUAUACAACAUGAGGAUCACCCAUGUACCCAUGUAGUAGAAGGCAUAUUUUUAGUUAAUAACAUAACU	0.0752	0.0311	–	–
UUGGACGUCGUAGGAUAUGUAGGAUAUUCCUACAUGAGGAUCACCCAUGUUGACAUGGAAGAAAGACAGAAGGACGAUGUCCAU	0.325	0.00848	–	–
CGUGCGUCGACAGGAUAUACAGAUUGGCUCCGGUACAUGAGGAUCACCCAUGUAGAAGGGUCACGCGCGGAUAGAACAUUCUAA	–	–	0.00909	0.0403
GUUAUUUAUGUAGGAUAUGCGAGGCGAGCCUGAGCAGAAGGACAUGAGGAUCACCCAUGUAUUGCGGUUUAUGUUCAGAUCGCU	–	–	0.0153	0.019
UAUGUUAGCACAGGAUAUUGUUAUUAUUUAAUUCAAGAAGGGUGUACAUGAGGAUCACCCAUGUUAUGGUUUUAUCUUUUACAA	–	–	1.28	0.457
GGAAAUCAUGUAGGAUAUGCAUGGCGAAGCUACGCAGAAGGACAUGAGGAUCACCCAUGUUAUAGCGUCCGUGAAAGGAUGCAA	–	–	0.0397	0.12
GUCGUACAUGAGGAUCACCCAUGUGAGGAUAUGAGUGACUCAGUGAAAACUGAGUCACUCAGAAGGCGCAUGAU	–	–	0.0845	0.384
CCACGUCACAUCUACAUGAGGAUCACCCAUGUCAAAAGACAUGAGGAUAUGCAUCCUAAUUGGAUGCAGAAGGCAUGGACGUGG	0.972	0.0697	–	–
UAAGUGUGAGGAUAUUCGUAGUACACGGAGACGUGUAUUACGGAGAAGGCACAUGAGGAUCACCCAUGUUCCUU	–	–	0.0207	0.182
AGAAAGUGAGGAUAUACAUGAGGAUCACCCAUGUAGAACGAGAGUUAUAAAAAUGGAAGUAGAAGGCACAAAAG	–	–	0.0343	0.0371
AAUAACAGAGGAUAUACUGUUUUAUGUAUUUAUUAUUUUAAACAUGAGGAUCACCCAUGUAGAAGGCUGAUUAA	–	–	0.0302	0.027
ACCUCACAUGAGGAUCACCCAUGUUAGGAUAUCUCGAUGCUCCACGGGCGGUAGCAUCAGAGAAGGAACGUGCU	–	–	0.0239	0.0215
ACUGGUCGAGGAUAUACAUGAGGAUCACCCAUGUGGUUACGUGACGAUAGUCACGAAUGUAGAAGGCGACCAGU	–	–	0.236	0.652
GGUCUGAUAUGAGGAUAUGCUCAGGAAUACUGAGCAGAAGGCAUGUGAAAACAUGAGGAUCACCCAUGUGAUCAAUACAGACCA	0.147	0.0237	–	–
GCUGGUCGAGGAUAUAUAUGACGUGCUUCGGCACGAAGAUCACAUGAGGAUCACCCAUGUAGAAGGUGACCAGC	–	–	0.0538	0.267
AGCUGUGGCCGAGGAUAUCUGACUUCAAUAACCGAAAUAUAAUCGGACAUGAGGAUCACCCAUGUAGAGAAGGCGGUCUCAGCA	–	–	0.0171	0.0249
UUGGACGUCGUAGGAUAUGUAGGAUAUUCGUACAUGAGGAUCACCCAUGUUGACAUGGAAGAAGGACAGAAGGACGAUGUCCAU	0.0122	0.00455	–	–
UUGGUUCUCGUAGGAUAUGUAGGAUAUGCCUACAUGAGGAUCACCCAUGUUCGCAUGGCAGAAGGACAGAAGGACGAUCACCAU	0.378	0.0173	–	–
ACAAGCUCACAUGAGGAUCACCCAUGUGGUCGCUAAUAUACCAGAAGGGUGGGUCCUAAUGAUGUACAGGAUAUGGAGUAGGCG	0.196	0.062	–	–

Sequence	apparent Kd [1] [µM]	apparent Kd [2] [µM]	apparent Kd [3] [µM]	apparent Kd [4] [µM]
GGGAAGUUAGGAUAUGCUGCUCGUCACUUGCGUGAUGAGUAGCAGAAGGGACAUGAGGAUCACCCAUGUAAAAA	–	–	0.0511	0.0268
GCCGAACAUGAGGAUCACCCAUGUCCGGGUAGUCAAGGAUAUGGGUAGGCAAUGCCGUGGCCAGAAGGUGGCUAUC	0.0976	0.0309	–	–
AUGCCGUGCAGAGCGCGACGGCGAACAUGAGGAUCACCCAUGUAGGAUAUACUACACAAAGUGUAGUAGAAGGACGUGCAACAC	–	–	0.0255	0.0347
UAUAUAUAGUAAGGAUAUGUAUUCAUUUUAUAAACAGAAGGUACUGACAUGAGGAUCACCCAUGUUUUAGUGUGGGCAUGUAGA	–	–	0.0815	0.132
AACUGUACAGGAUAUACAUGAGGAUCACCCAUGUGAGAAUUAAGUGGAGAACCACAAAGUAGAAGGGUACAGGA	–	–	0.0448	0.286
GAGCUGACAAUAAAUAACUCAAAUACAUGAGGAUCACCCAUGUAGGAUAUGCAGUGGAAUACACUGCAGAAGGACAUAGUCAGC	–	–	0.0134	0.0218
GGAUCUUGGGUCAGGAUAUGCUGAUAGUUAUGUCAGCAGAAGGGACAUGAGGAUCACCCAUGUGCUUGGUUUUG	–	–	0.0129	0.0396
UGAGCCUCGUGAGGAUAUACAUGAGGAUCACCCAUGUAGUAAAGUGAACGGAGGAAACUCCGAAUGUAGAAGGCACGAGGCUCA	–	–	0.0132	0.0858
GUAAAGUGAGGAUAUGGUAAUUUAAUUAUUAAUUAAUUAAUCCAGAAGGCACAUGAGGAUCACCCAUGUAAAUG	–	–	0.0319	0.063
UCCGCUCGAGGAUAUACAUGAGGAUCACCCAUGUUUCCCUGUUGUUUGGCCUUAGGAUGUAGAAGGCGACGUUA	–	–	0.0177	0.0178
UCUUUGCUAUAUACAUGAGGAUCACCCAUGUCCACUGACAGACAGGAUAUCCUUAGAAACUAGCAGGAGAAGGGUCAGUCAUAC	0.14	0.0748	–	–
CAGGUGUUAGGAUAUCGGAGGUUGAGGCAGACGGGAAUAUUCGAGAAGGAACAUGAGGAUCACCCAUGUAGUAG	–	–	0.0228	0.0248
GAGUUAUCAGGAUAUACAUGAGGAUCACCCAUGUCGAUCAAUCCCGUGGGAACGCACUGUAGAAGGGAUGUAGU	–	–	0.0325	0.033
CCCAAACUUGGGCUUGGCGGUGCAUAGGAUAUCCUUGAACAUGAGGAUCACCCAUGUACAACUGUGGAGAAGGGUGCAGGGCCU	0.132	0.0173	–	–
CGCAACUCUUCACAUGUCAACAUGAGGAUCACCCAUGUAUUGAGAAGGAGGAAGAAGAGAGAUUCCUAGGAUAUCAGAGUUGCG	–	–	0.00675	0.00608
UGGUACUAGGGAGGAUAUGGGAAGCUACAUGAGGAUCACCCAUGUUUAAGAAUGCCGAGAGGCAACUAGAAGGCCCUAGUACCU	0.0302	0.00556	–	–
UGUAUGGACAGAGGAUAUACAGAUAGGAUCUACUAUCAAACAGUCCUAACAUGAGGAUCACCCAUGUAGAAGGCUGUCCAUACU	–	–	0.0206	0.0821
GGAGCUCACAUCUACAUGAGGAUCACCCAUGUCAAAAGACAUGAGGAUAUGCAUCCUAAUUGGAUGCAGAAGGCAUGGAGCUCC	0.946	0.0574	–	–
UGCUACGUUUCGUAGCAGCUAGGUGAGGAUAUUCAAUUUUUCACAUGAGGAUCACCCAUGUAUGUGAAGAAGGCGCCUAGAAAU	0.0128	0.0048	–	–
GUAGCAUACCGAGGAUAUUCAGGGCGUGAAUAAACAUGAGGAUCACCCAUGUGGCGAAAGCCUAGGGAGAAGGCGGAAUGCUAC	0.0259	0.0191	–	–
GGAUAGGCCAGAGGAUAUACGUGCUAGAGAUACUAGCAAAAUUUCCUCACAUGAGGAUCACCCAUGUAGAAGGCUGUCCUAUCG	–	–	0.00731	0.0499
AACCAACAUGAGGAUCACCCAUGUCAACCCAAGCGAGGAUAUCGGAGAAUAACAAUGGGACGAGAAGGCGCGACCU	0.0729	0.0478	–	–
UCUGGAGCAGGAUAUAUAUGACGUGCUUCGGCACGAAGAUCACAUGAGGAUCACCCAUGUAGAAGGGCUCCAGA	–	–	0.109	0.946
AAAACAUGAGGAUCACCCAUGUAUAGAUCGAUUAUUAGGAGUGAGGAUAUGCAAGUUAUAAGGUAGCAGAAGGCACUGGGAAAA	0.0257	0.0248	–	–
